According to the EternaBench riboswitch data:

Tested on: MS2 coat protein
Assay: apparent Kd, MS2 coat protein; higher = weaker binding; RNA-MaP array; FMN 200 µM where present
In short: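 Designs were transcribed by stalled E. coli RNA polymerase on Illumina sequencing-chip clusters. They were titrated with SNAP-549-labelled MS2 coat protein from 0.7 or 1.5 nM, doubling to 3 µM, without and then with constant ligand. Buffer: 100 mM Tris-HCl pH 7.5, 80 mM KCl, 4 mM MgCl2, BSA, DTT, yeast tRNA, Tween-20. Green signal was normalised to red-channel RNA signal and control-cluster median Fmax. Apparent Kd is the median of filtered per-cluster binding-curve fits.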

[1] = designed as: ON switch for flavin mononucleotide, no ligand
[2] = ligand present: flavin mononucleotide, designed as: ON switch for flavin mononucleotide
[3] = designed as: OFF switch for flavin mononucleotide, no ligand
[4] = ligand present: flavin mononucleotide, designed as: OFF switch for flavin mononucleotide

Sequence	apparent Kd [1]	apparent Kd [2]	apparent Kd [3]	apparent Kd [4]
AUGGACGUCGUAGGAUAUGUAGGAUUCUCGUACAUGAGGAUCACCCAUGUUGACGUCGAGGACGGACAGAAGGGCGGUGUCUAU	64.6 nM	9.38 nM		
UUUUGACAUGAGGAUCACCCAUGUGAGGAUAUGGAGCGCGACCGCGCGGUCGCGUACACCAGAAGGCGCAGGAA			40.3 nM	70.8 nM
GGAUAGGACAGAGGAUAUACGUGUUAGAGAUACUAGCAAAAUUUCCUCACAUGAGGAUCACCCAUGUAGAAGGCUGUCCUAUCG			23.1 nM	413 nM
GGGUACAUCGGAGGAUAUCAUGUAUAGACAUGAGGAUCACCCAUGUCGUACGAGAGUACGGAGAUUGAGAAGGCCGAUGUACCG	20.7 nM	17.3 nM		
UCAUUUCUGUAAGGAUAUUAAAACAUGACGAUACAUGAGGAUCACCCAUGUUAAGAAGGUACAAAUACAUAUAAUGCAAUGUUC			15.7 nM	14.8 nM
CCUCCCUGAGGAUAUCCACCCUCAUACAUGAGGAUCACCCAUGUUCAACCCUGGGUACCCGGAGAAGGCAGAUUUC			116 nM	175 nM
ACAUCUAGAGGAUAUACAUGAGUGAUACACGUAUUUCCACUACAUGAGGAUCACCCAUGUAGAAGGCUAGAUGA			50 nM	16.9 nM
UGUCGGAGCAGAGGAUAUUACAUGAGGAUCACCCAUGUAUUAACCAAUAGCUGGAAACAGCAAUGUAAGAAGGCUGCUCCGACA			5.11 nM	7.87 nM
AGCUGUGGCCGAGGAUAUCUAUUAAUCCAAACCGAAAUAUAAUCGGACAUGAGGAUCACCCAUGUAGAGAAGGCGGUCUCAGCA			72 nM	77.2 nM
GAUAGAGAGCAGGAUAUCUUGGGUAAGUAUCGUAGAGAAGGGCUCACAUGAGGAUCACCCAUGUGGUCCAAGAU			14.2 nM	32.6 nM
AUAGAGAUAGCGAUAUGAUCGAGAGAUCAUGUCGCUAAGAUUAGAAGGACAUGAGGAUCACCCAUGUAGGAUAUGGGAGUAGAA	127 nM	49.8 nM		
CGAUAUAACUCAGGAUAUCGGCAUGGGUAGAUUACAUGAGGAUCACCCAUGUGCAUGUCCCGGCACGAGAAGGGAGUAACGCAU	290 nM	47.8 nM		
AAGUCUGGACGAGGAUAUCAGCUGUAACUGGCGUCAACAUGAGGAUCACCCAUGUUGCUAUAGGGUGAGAAGGCGUUUGGGCAA	24.1 nM	19.5 nM		
UAUAUAUAGUAAGGAUAUGUAUUAAUUUUACAAACAGAAGGUACUGACAUGAGGAUCACCCAUGUUUUAGUGUGGGCAUGUAGA			59.9 nM	72.6 nM
GCAUUGAUAACAGGAUAUAUGUUUCCUACAUGAGGAUCACCCAUGUAGGUGAUCAGCCGAGAAAAGUAGAAGGGUUAUCAAUGC	16.7 nM	15.4 nM		
GGAGCACACAUUAACAUGAGGAUCACCCAUGUCAAAAGACAUGAGGAUAUGGAUACGAAAAGGAUCCAGAAGGCAUGGUGCUCC	693 nM	72.5 nM		
UGUUGUAAACAGAACAUGAGGAUCACCCAUGUGCUCUCGUGUAAGGAUAUACAUUCGUAUGGAAAGUAGAAGGUACUAAUUAUG	103 nM	117 nM		
GCCUUAUCGGUCAGGAUAUACACCCGUCACUUCUUGUAGAAGGGACAUGAGGAUCACCCAUGUACAUUACAUUG			313 nM	177 nM
GCAGCAUCUGCAGGAUAUCAGCACGUGUAGUGCUGAGAAGGGCACAUGAGGAUCACCCAUGUGAUCAAUUAAUAUAGAUGCUGC			5.78 nM	15.8 nM
UGAGGACAUGAGGAUCACCCAUGUAAGGAUAUGCGGAGAGAUUGGAGAGGUCGAGGAGGCAGAAGGUACAGGAC			143 nM	74.7 nM
UUAACUCAUGUAGGAUAUGCAUGGCGAAGCUACGCAGAAGGACAUGAGGAUCACCCAUGUUCUAGCGUCUGAGUACAGAUGCAA			43.4 nM	290 nM
CGUCCACAUGAGGAUCACCCAUGUGAGGAUAUCGAUGUCCCAGGGCGGGUGCGGGACUCGAGAAGGCACUAGGU			32.7 nM	93.6 nM
GAUUCACAUGAGGAUCACCCAUGUCGUUUAAUGGGAGGAUAUACGUGGACCGUAGUCCGCGUAGAAGGCCUAAUUG	95.1 nM	25.6 nM		
GGGCUGUCAGGAUAUCUCGGGCUCGGGUAAAUCUGGGUCUGGGAGAAGGGACAUGAGGAUCACCCAUGUGGCCC			34.3 nM	37.9 nM
GUAGGGUCAGGAUAUACUGGCUGAGGGAUGUAUUGUAGUUGGUAGAAGGGACAUGAGGAUCACCCAUGUAAGUA			35.4 nM	34 nM
AAUAACAGAGGAUAUACUAUUUUAUGUGUUUAUUGUUUUAAACAUGAGGAUCACCCAUGUAGAAGGCUGAAUGA			37.6 nM	54.4 nM
UAUUAGCUAGGAUAUACAUGAGGAUCACCCAUGUCACGGGUCCACUUGUCCUAUGCGUGUAGAAGGAGCGACCC			22.4 nM	25.8 nM
GGUGGCGUGAUAACGCUAGAUAUAACAUGAGGAUCACCCAUGUAGGAUAUCCUGCCGAGAGGGCGGGAGAAGGACAACCAAUGG			41.9 nM	41.8 nM
